Bioassay records deposited in PubChem BioAssay by several laboratories.
This is a sample that favours compounds with a hit; in the whole collection about 4.9% have one here.
RAM network inh: inhibitors of the yeast RAM network, primary screen, dse1pr::URA3 reporter, 5-FOA selection; S. cerevisiae dse1pr::URA3 reporter, 5-FOA growth OD615, 2 d; analog-sensitive cbk1-as2 kinase mutant strain; inhibition, % at 50 µM; actives 1.8% (n = 190,000);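 active = inhibition above a set limit, 3 SD over mean compound inhibition, cut at about 8.4% in these data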;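 also: inhibition rescues growth on 5-FOA so higher OD means more RAM inhibition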
NPY2 pot ag: NPY-Y2 potentiators or agonists, primary screen, cell-based. Neuropeptide Y receptor type 2 (Homo sapiens), P49146. activation, % at 3.6 µM. actives 0.45% (n = 220,000). cells expressing NPY-Y2, potentiator/agonist read-out; in the data active = activation above about 27%;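 also: cells stimulated with NPY near EC25 plus isoproterenol at EC100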
NPY-Y1 PAM-ag: NPY-Y1 receptor potentiators or agonists, primary screen, cell-based; Neuropeptide Y receptor type 1 (Homo sapiens), P25929; NPY-Y1 expressing cells, potentiator/agonist activation; activation, % at 3.6 µM; actives 0.37% (n = 220,000); AID 1304, 2008; in the data active = activation above about 33%, passing the limit was not always enough;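 also: cells stimulated with NPY at EC10 then isoproterenol at EC100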
Target sequence (P25929 whole entry, looked up): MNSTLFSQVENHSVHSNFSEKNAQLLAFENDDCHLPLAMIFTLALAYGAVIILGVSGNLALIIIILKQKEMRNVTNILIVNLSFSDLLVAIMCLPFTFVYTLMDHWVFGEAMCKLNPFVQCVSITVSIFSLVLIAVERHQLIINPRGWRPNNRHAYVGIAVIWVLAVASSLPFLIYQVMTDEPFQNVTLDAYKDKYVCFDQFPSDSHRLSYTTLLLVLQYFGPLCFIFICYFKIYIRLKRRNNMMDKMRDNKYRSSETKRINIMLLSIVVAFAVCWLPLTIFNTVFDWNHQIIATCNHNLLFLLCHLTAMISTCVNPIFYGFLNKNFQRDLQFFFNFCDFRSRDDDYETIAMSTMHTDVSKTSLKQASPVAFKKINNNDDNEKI
WT yeast gro inh: growth inhibition of WT strain, primary screen, mitochondrial fusion inhibitor project, WT and mutant strains, chemical genetic | mitochondrial fusion phenotypic screen | inhibition, % at 10 µM | actives 2.1% (n = 190,000); in the data active = inhibition above about 58%; tested in S. cerevisiae
NPY Y2 blocker: NPY-Y2 receptor antagonists, primary screen, cell-based | Neuropeptide Y receptor type 2 (Homo sapiens), P49146 | NPY-Y2 expressing cells, antagonist mode | inhibition, % at 2.7 µM | actives 0.99% (n = 140,000) | AID 793, 2007; in the data active = inhibition above about 17%
NPY Y1 blocker: NPY-Y1 receptor antagonists, primary screen, cell-based | inhibition, % at 3.6 µM | HEK293-CNG Y1 cells, membrane potential fluorescence; NPY at EC95, then isoproterenol | Neuropeptide Y receptor type 1 (Homo sapiens), P25929 | AID 1040, 2008 | actives 1% (n = 200,000);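 active = inhibition above the campaign mean inhibition of all tested compounds plus 3 SD, cut at about 20% in these data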
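Test system – HEK293 Y1/CNG channel cell line · Also added – NPY agonist 25 nM, then isoproterenol 1 µM plus Ro 20-1724 25 µM · Compound dosing – one concentration, 3.6 µM, in 0.4% DMSO · Schedule – compound incubation 1 h at room temperature, readout 45 min post-stimulation · Technique – fluorescence, membrane potential probe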
RAM 5-FOA: 5-FOA growth of efflux-deficient control yeast, dose response, counter-screen for RAM network inhibitor project, S. cerevisiae, OD615; shares compounds with RAM network inh; S. cerevisiae efflux-deficient reporter strain, 5-FOA growth OD615, 2 days; max inhibition, %; 1,200 tested, under 10 active; call rule not given here
Of the large screens only hits and unclear results are named; the others gave an inactive call (follow-up assays come after a bar, where shown).

C/C(CCN1CCc2nc(-c3ccccc3)c(-c3ccccc3)cc2C1)=N\O[C@H](C)c1cn([C@H](CO)Cc2ccccc2)nn1	none
Cn1c(N=Nc2ccc(N3CCOCC3)cc2)[n+](C)c2ccccc21	RAM network inh 13 (no result: NPY Y2 blocker) | RAM 5-FOA inactive
C/C(=N\OC(=O)c1ccc(Cl)cc1)c1sc(-c2ccccc2)nc1C	RAM network inh 12 | RAM 5-FOA inactive
CC(C)NC(=O)C(=O)NC1CCCCCC1	none
N#Cc1c(C(F)(F)F)cc(C2CC2)nc1N1CCCC1	RAM network inh 14 | RAM 5-FOA inactive
COc1ccc(CN(CC2CCCO2)S(=O)(=O)c2ccc(-n3cnnn3)c(OC)c2)cc1 (configuration not stated)	none (no result: NPY Y2 blocker)
O=C(NCCN1CCOCC1)c1sc2ccccc2c1Cl	none (no result: NPY Y2 blocker)
Cc1ccc(Cl)cc1N1CCN(S(=O)(=O)c2ccc3[nH]c(=O)c(=O)[nH]c3c2)CC1	RAM network inh 12 (no result: NPY Y2 blocker) | RAM 5-FOA inactive
C=CCc1cccc(/C=N/NC(=O)C(C)Nc2ccc(C)cc2)c1O (configuration not stated)	RAM network inh 16 | RAM 5-FOA inactive
COCCCNC(=O)Nc1ccc(F)cc1F	none
CCCS(=O)(=O)c1c(S(=O)(=O)CCC)c2c(N)cccn2c1C(=O)c1ccc(Br)cc1	RAM network inh 13 | RAM 5-FOA inactive
CC(=O)c1ccc(OC(=O)CCN2c3ccccc3Sc3ccccc32)cc1	RAM network inh 11, WT yeast gro inh 61 | RAM 5-FOA inactive
CCCN1C(=O)/C(=C/c2ccc(C)s2)SC1=Nc1ccc(OC)cc1	RAM network inh 21 | RAM 5-FOA inactive
COc1ccc(CC(=O)Nc2cc3oc4ccccc4c3cc2OC)cc1	RAM network inh 12 | RAM 5-FOA inactive
CSc1nc(C)c(Oc2ccccc2)c(=O)n1C	none
Cc1cccc(C)c1NC(=O)c1ccc(-c2ccc(Cl)cc2Cl)o1	none
COc1ccccc1CNc1cc(CSc2ccc(Cl)cc2)nc(C)n1	none
Cc1ccc(C(=O)Nc2ccc(C(=O)O)cc2)cc1S(=O)(=O)NCc1ccccc1	RAM network inh 13 (no result: NPY Y2 blocker) | RAM 5-FOA inactive
CC(C)c1cc(C(=O)Nc2cccnc2)no1	none
Cc1ccc(NC2=Nc3ccccc3N3C2=Nc2c(c(C)nn2-c2ccccc2)C3c2ccc(O)c(O)c2)cc1 (configuration not stated)	RAM network inh 11 | RAM 5-FOA inactive
COc1cccc(CSc2nc3cc4c(cc3cc2C)OCCO4)c1	RAM network inh 18 | RAM 5-FOA inactive
COc1ccccc1-c1nc(C#N)c(N2CCC(Cc3ccccc3)CC2)o1	RAM network inh 13 | RAM 5-FOA inactive
O=C(CC(c1ccccc1)(c1ccccc1)c1ccccc1)N[C@@H](Cc1ccccc1)C(=O)O	RAM network inh 13 (no result: NPY Y2 blocker) | RAM 5-FOA inactive
C[C@H](NC(=O)c1ccccc1Cl)C(=O)NCc1cccs1	none (no result: NPY Y2 blocker)
COc1cccc(NC(=S)N(Cc2ccc(Cl)cc2)Cc2ccc(C(=O)O)cc2)c1	RAM network inh 14 (no result: NPY Y2 blocker) | RAM 5-FOA inactive
CCS(=O)(=O)c1ccc(-c2csc(-c3ccc(Cl)cc3)n2)c(Cl)c1Cl	RAM network inh 12 | RAM 5-FOA inactive
Cc1ccc(C(=O)Nc2ccccc2Sc2ccccc2)cc1	none
N#Cc1nc(Cc2cccc3ccccc23)oc1N1CCCCC1	RAM network inh 12 | RAM 5-FOA inactive
O=C(CC(Nc1ccccc1Cl)C(=O)OCC(=O)c1cccs1)c1ccccc1 (configuration not stated)	RAM network inh 19 | RAM 5-FOA inactive
Cc1cccn2c(=O)c3cc(C(=O)N4COCC4(C)C)sc3nc12	none (no result: NPY Y2 blocker)
CN(C)c1ccc(N=Nc2ccccc2C(=O)OCC(=O)Nc2ccccc2C(F)(F)F)cc1	RAM network inh 20 | RAM 5-FOA inactive
CCCNC(=O)C1CCN(S(=O)(=O)c2cccs2)CC1	none (no result: NPY Y2 blocker)
COc1ccc(Oc2ccc(/C=C/C(=O)c3cccc(OC)c3)cc2[N+](=O)[O-])cc1	RAM network inh 11 | RAM 5-FOA inactive
COc1ccc(CNc2oc(Cc3cccc4ccccc34)nc2C#N)cc1	RAM network inh 13 | RAM 5-FOA inactive
COC(=O)C1=CN(c2cccc(C)c2)C=C(C(=O)OC)C1c1cc(OC)c(O)c([N+](=O)[O-])c1	none
O=S(=O)(c1ccccc1)N(CC(O)Cn1c2ccccc2c2ccccc21)c1ccccc1 (configuration not stated)	none
CC(=O)C1=C(C)NC(SCC(=O)c2ccc(F)cc2)=C(C#N)C1CC(C)C (configuration not stated)	none
Cc1ccc(C(=O)NNC(=O)C2CCN(S(=O)(=O)c3ccc(C)cc3)CC2)cc1	none (no result: RAM network inh, WT yeast gro inh, NPY Y2 blocker, NPY Y1 blocker)
COc1cccc(CN(Cc2ccco2)C(c2ccc(F)cc2)c2nnnn2C(C)(C)C)c1 (configuration not stated)	RAM network inh 14, NPY Y2 blocker 22, NPY Y1 blocker 31 | RAM 5-FOA inactive
CC(=O)Nc1ccc(S(=O)(=O)Nc2nc3ccccc3nc2-n2ccc(=NC(=O)c3ccc(F)cc3)cc2)cc1	RAM network inh 12 (no result: NPY Y2 blocker) | RAM 5-FOA inactive
CN1c2ccsc2/C(=N/Nc2ccccc2)CS1(=O)=O	none (no result: NPY Y2 blocker)
COc1ccc(CCNC(=O)CS(=O)(=O)c2cn(CC(=O)N3CCCC3)c3ccccc23)cc1OC	none (no result: NPY Y2 blocker)
Cc1ccc(-c2cc(C(F)F)nc(N3CCC(C)CC3)n2)cc1	RAM network inh 12 | RAM 5-FOA inactive
CCOC(=O)CNc1c(-c2ccccc2)nc2ccc(Cl)cn12	none
CC(C)Cn1c(N)c(-c2nc(C(C)C)c(C(=O)c3ccccc3F)s2)c(=O)n(C)c1=O	RAM network inh 12 (no result: NPY Y2 blocker) | RAM 5-FOA inactive
COc1cccc(/C=C(/C(=O)OCC(=O)NC2CCCCCCC2)c2ccccc2)c1	RAM network inh 13 | RAM 5-FOA inactive
CCC(c1nnnn1Cc1ccco1)N(Cc1cc2cc(C)cc(C)c2[nH]c1=O)CC1CCCO1 (configuration not stated)	none
N#Cc1nc(Cc2ccccc2)oc1N1CCC(Cc2ccccc2)CC1	RAM network inh 13 | RAM 5-FOA inactive
Cc1cccc(Cn2c(=O)n(Cc3ccco3)c(=O)c3ccccc32)c1	none
CCOC(=O)c1[nH]cnc1N=Nc1c(O)ccc2ccccc12	RAM network inh 15 | RAM 5-FOA inactive
O=C(C1CC1)N1CCc2cc(S(=O)(=O)NCCC3=CCCCC3)ccc21	RAM network inh 11 | RAM 5-FOA inactive
COc1ccccc1CNC(=O)C1CCN(Cc2nc(-c3cccc(Cl)c3)oc2C)CC1	none
